The subject of series [1] is NB-4. The series is described as follows: Cytotoxicity against human NB-4 cells assessed as reduction in cell viability measured after 24 hrs by CCK-8 assay. In kind it is functional, cell-based. To be noted: NB-4, 24 h. In short, it runs like this: (§1)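 Cells were grown in RPMI-1640 or high-glucose DMEM with 10% FBS at 37 °C, 5% CO2, and seeded at 3 × 10^4 cells/well. Exposure was 24 h across serial concentrations (0−1000 μM in the screen). […] Three independent experiments, mean ± SEM.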
On the technique in general: Tetrazolium dyes change colour on reduction, which living cells bring about.

For series [2], the system named is NB-4. The series is described as follows: Antitumor activity against human NB-4 cells xenografted in BALB/c nude mouse assessed as tumor growth inhibition at 15 mg/kg/day, ip administered for 2 weeks relative to control. To be noted: NB-4, ip, 336 h, read-out: TGI. The series is classed as functional. In short, it runs like this: (§2)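 Female Balb/c nude mice, 4 weeks old, received 2 × 10^6 NB4 cells s.c. in the right flank. Once tumours reached about 0.5 cm diameter, mice were randomised to corn-oil vehicle or drug in corn oil (n = 5). Dosing was 15 mg/kg/d i.p. once daily for 2 weeks. Caliper volume (length × width²)/2 was taken every other day, and tumours were excised and weighed at the end.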
In general terms: A xenograft is tissue or cells of one species grown in another, often human tumour cells in immunodeficient mice.

A short description of series [3]: Induction in caspase-mediated apoptosis in human NB-4 cells assessed as necrotic cells at 100 uM incubated for 24 hrs in presence of Z-VAD-FMK by Annexin V-FITC/propidium iodide staining based flow cytometry analysis (reference value: 0.167%). In kind it is functional. On the technique in general: In flow cytometry, cells or beads pass a laser one at a time.
Series [4] can be described thus: Induction in caspase-mediated apoptosis in human NB-4 cells assessed as early apoptotic cells at 100 uM incubated for 24 hrs in presence of Z-VAD-FMK by Annexin V-FITC/propidium iodide staining based flow cytometry analysis (reference value: 1.84%). The series is classed as functional.
The test system of series [5] is NB-4. Kind of series: Effect on glycogen synthase phosphorylation in human NB-4 cells assessed as reduction in ratio of p-GS to GS measured after 24 hrs by Western blot analysis. In kind it is functional, cell-based. An outline of the steps:
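NB4 and NB4-R1 cells were treated 24 h at several concentrations and lysed in RIPA. Equal protein was immunoblotted for phospho-glycogen synthase (Ser641), total GS and β-actin, with ECL detection. Band densities were quantified as the p-GS/GS ratio. n = 3, mean ± SEM.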

Series [6] can be described thus: Induction in caspase-mediated apoptosis in human NB4-DR1 cells assessed as necrotic cells at 100 uM incubated for 24 hrs in presence of Z-VAD-FMK by Annexin V-FITC/propidium iodide staining based flow cytometry analysis (reference value: 0.223%). In kind it is functional.
Series [7] in a line: Induction in caspase-mediated apoptosis in human NB-4 cells assessed as viable cells at 25 uM incubated for 24 hrs in presence of Z-VAD-FMK by Annexin V-FITC/propidium iodide staining based flow cytometry analysis (reference value: 96.8%). The series is classed as functional. Conditions: read-out: Activity.
Series [8] has as its target Glycogen synthase kinase-3 alpha (Homo sapiens) (UniProt P49840). The series is described as follows: Inhibition of recombinant human GSK-3alpha at 100 uM by mobility shift assay relative to control.
Series [9] can be described thus: Induction in caspase-mediated apoptosis in human NB4-DR1 cells assessed as early apoptotic cells at 12.5 uM incubated for 24 hrs by Annexin V-FITC/propidium iodide staining based flow cytometry analysis (reference value: 1.43%). The series is classed as functional.
Series [10] can be described thus: Cytotoxicity against HUVEC assessed as cell viability at 0 to 50 uM incubated for 24 hrs by CCK-8 assay relative to control. The series is classed as cell-based. Conditions: human, dose 0-50 µM, read-out: Activity. In short, it runs like this:
(§3)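 HUVEC and LO2 normal cells were cultured in RPMI-1640 or DMEM with 10% FBS at 37 °C, 5% CO2, and seeded at 3 × 10^4 cells/well. They were exposed for 24 h to graded concentrations. CCK-8 incubation was 3 h at 37 °C, with A450 read and viability expressed versus untreated control. Three independent experiments, mean ± SEM.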

Series [11] is described as follows: Induction in caspase-mediated apoptosis in human NB4-DR1 cells assessed as late apoptotic cells at 25 uM incubated for 24 hrs in presence of Z-VAD-FMK by Annexin V-FITC/propidium iodide staining based flow cytometry analysis (reference value: 2.54%). In kind it is functional.
Series [12] is described as follows: Induction in caspase-mediated apoptosis in human NB-4 cells assessed as late apoptotic cells at 12.5 uM incubated for 24 hrs in presence of Z-VAD-FMK by Annexin V-FITC/propidium iodide staining based flow cytometry analysis (reference value: 1.15%). The series is classed as functional.
Series [13] deals with NB-4. The series is described as follows: Antitumor activity against human NB-4 cells xenografted in BALB/c nude mouse assessed as reduction in tumor mass at 15 mg/kg/day, ip administered for 2 weeks. In kind it is functional, organism-based. In short, it runs like this:
as §2

A short description of series [14]: Induction in caspase-mediated apoptosis in human NB-4 cells assessed as necrotic cells at 25 uM incubated for 24 hrs by Annexin V-FITC/Propidium iodide staining based flow cytometry analysis (reference value: 0.352%). The series is classed as functional.
Series [15] can be described thus: Induction in caspase-mediated apoptosis in human NB-4 cells assessed as necrotic cells at 100 uM incubated for 24 hrs by Annexin V-FITC/Propidium iodide staining based flow cytometry analysis (reference value: 0.352%). The series is classed as functional.
A short description of series [16]: Induction in caspase-mediated apoptosis in human NB-4 cells assessed as necrotic cells at 12.5 uM incubated for 24 hrs by Annexin V-FITC/Propidium iodide staining based flow cytometry analysis (reference value: 0.352%). In kind it is functional.
A short description of series [17]: Induction in caspase-mediated apoptosis in human NB4-DR1 cells assessed as necrotic cells at 50 uM incubated for 24 hrs by Annexin V-FITC/propidium iodide staining based flow cytometry analysis (reference value: 0.19%). In kind it is functional.
Series [18] in a line: Cytotoxicity against human L02 cells assessed as cell viability at 0 to 50 uM incubated for 24 hrs by CCK-8 assay relative to control. In kind it is cell-based. Conditions: dose 0-50 µM, read-out: Activity. In short, it runs like this:
as §3

Series [19] deals with HL-60. The series is described as follows: Cytotoxicity against human HL-60 cells assessed as reduction in cell viability measured after 24 hrs by CCK-8 assay. In kind it is functional, cell-based. To be noted: HL-60, 24 h. An outline of the steps:
as §1

A short description of series [20]: Induction in caspase-mediated apoptosis in human NB-4 cells assessed as early apoptotic cells at 25 uM incubated for 24 hrs by Annexin V-FITC/propidium iodide staining based flow cytometry analysis (reference value: 2.02%). In kind it is functional.
Series [21] in a line: Induction in caspase-mediated apoptosis in human NB4-DR1 cells assessed as necrotic cells at 25 uM incubated for 24 hrs in presence of Z-VAD-FMK by Annexin V-FITC/propidium iodide staining based flow cytometry analysis (reference value: 0.223%). In kind it is functional.
A short description of series [22]: Induction in caspase-mediated apoptosis in human NB4-DR1 cells assessed as viable cells at 50 uM incubated for 24 hrs in presence of Z-VAD-FMK by Annexin V-FITC/propidium iodide staining based flow cytometry analysis (reference value: 96.4%). The series is classed as functional. To be noted: read-out: Activity.
A short description of series [23]: Induction in caspase-mediated apoptosis in human NB-4 cells assessed as late apoptotic cells at 100 uM incubated for 24 hrs by Annexin V-FITC/propidium iodide staining based flow cytometry analysis (reference value: 1.06%). The series is classed as functional.
Series [24] is described as follows: Terminal half life in ICR mouse at 15 mg/kg, ip administered as single dose measured upto 8 hrs by LC-MS/MS analysis. In kind it is ADME, organism-based. To be noted: in vivo. In short, it runs like this:
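Male ICR mice (30 g) received a single 15 mg/kg i.p. bolus in corn oil. Orbital blood went into K3EDTA tubes at 0.08–8 h, three animals per time point (composite profile). Plasma was protein-precipitated with acetonitrile and analysed by LC–MS/MS; non-compartmental analysis.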

Each structure is given as a SMILES string. Active and inactive are the calls of the source. The rule behind the calls is not given here.

One may read the IC50 as the concentration that inhibits the measured activity by half. The term inhibition denotes the relative decrease from the control value, in per cent.

Glycogen synthase kinase-3 alpha (Homo sapiens), sequence (P49840 2-483 limits assumed): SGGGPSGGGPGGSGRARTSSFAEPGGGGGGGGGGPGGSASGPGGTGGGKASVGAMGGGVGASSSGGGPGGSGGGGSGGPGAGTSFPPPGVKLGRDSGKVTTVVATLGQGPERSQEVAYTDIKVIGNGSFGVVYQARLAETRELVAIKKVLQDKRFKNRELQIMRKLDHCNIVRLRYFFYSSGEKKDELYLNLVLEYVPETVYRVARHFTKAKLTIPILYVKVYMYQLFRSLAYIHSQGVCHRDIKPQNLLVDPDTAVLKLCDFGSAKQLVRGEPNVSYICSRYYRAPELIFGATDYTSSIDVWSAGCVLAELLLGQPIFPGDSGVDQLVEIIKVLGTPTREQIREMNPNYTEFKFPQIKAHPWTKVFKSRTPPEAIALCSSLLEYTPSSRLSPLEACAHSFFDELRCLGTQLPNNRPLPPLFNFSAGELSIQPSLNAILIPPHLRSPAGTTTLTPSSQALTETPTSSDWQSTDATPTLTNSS

Consider `C=CC(=O)N1C(=O)CC(c2ccc(F)cc2)Sc2ccccc21` (centres undefined), for which the figures for the half-maximal inhibitory concentration (IC50) in series [1] and in series [19] were 19.6 µM and 86.3 µM, respectively. Also, the inhibition in vivo at 15 mg/kg/day in [2] worked out at 76%. In addition, the Activity in series [3] came to 2.88%; in [4], 5.35%; in series [6], 1.4%; in [9], 1.77%; in series [11], 5.45%; in series [12], 7.39%. Further, the Activity in series [14] was 11.6%; in [15], 4.39%; in series [16], 6.13%; in [17], 2.29%; in series [20], 6.44%; in series [21], 0.485%. In addition, the Activity in [23] came to 85.5%. For the same compound, the result in [5] and in series [13] was Active. Also, in series [7], the viability at 25 µM was found to be 80%. Further, the inhibition in series [8] was found to be 87.3%. For the same compound, the viability at 24 h, up to 50 µM in series [10] and in series [18] was over 80% in each case. Moreover, in [22], the viability at 50 µM was found to be 91.3%. Besides, the “beta t1/2” value in series [24] worked out at 14.2 h.
